Screening results as filed in PubChem.
HDAC3 inh: HDAC3 deacetylase inhibitors, primary screen, biochemical, fluorescence, cell-free homogeneous; inhibition, % at 8.3 µM; actives 0.15% (n = 320,000); Histone deacetylase 3 (Homo sapiens), O15379; recombinant HDAC3, fluorogenic peptide/trypsin coupled; in the data active = inhibition above about 26%, passing the limit was not always enough
Pemphigus Ab inh: inhibitors of pemphigus antibody binding to DSG3, primary screen, biochemical, bead-based, flow cytometry, scFv-GFP; Desmoglein-3 (Homo sapiens), P32926; DSG3-coupled beads, scFv-anti-DSG3-GFP binding; hits give low values; binding (percent of control), % at 10 µM; actives 0.48% (n = 310,000); AID 588358, 2011;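 active = binding more than 3 SD below its plate's average and above zero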;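 note: hits lower antibody fragment binding to DSG3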
Target sequence (P32926 whole entry, looked up, the tested form may be a part): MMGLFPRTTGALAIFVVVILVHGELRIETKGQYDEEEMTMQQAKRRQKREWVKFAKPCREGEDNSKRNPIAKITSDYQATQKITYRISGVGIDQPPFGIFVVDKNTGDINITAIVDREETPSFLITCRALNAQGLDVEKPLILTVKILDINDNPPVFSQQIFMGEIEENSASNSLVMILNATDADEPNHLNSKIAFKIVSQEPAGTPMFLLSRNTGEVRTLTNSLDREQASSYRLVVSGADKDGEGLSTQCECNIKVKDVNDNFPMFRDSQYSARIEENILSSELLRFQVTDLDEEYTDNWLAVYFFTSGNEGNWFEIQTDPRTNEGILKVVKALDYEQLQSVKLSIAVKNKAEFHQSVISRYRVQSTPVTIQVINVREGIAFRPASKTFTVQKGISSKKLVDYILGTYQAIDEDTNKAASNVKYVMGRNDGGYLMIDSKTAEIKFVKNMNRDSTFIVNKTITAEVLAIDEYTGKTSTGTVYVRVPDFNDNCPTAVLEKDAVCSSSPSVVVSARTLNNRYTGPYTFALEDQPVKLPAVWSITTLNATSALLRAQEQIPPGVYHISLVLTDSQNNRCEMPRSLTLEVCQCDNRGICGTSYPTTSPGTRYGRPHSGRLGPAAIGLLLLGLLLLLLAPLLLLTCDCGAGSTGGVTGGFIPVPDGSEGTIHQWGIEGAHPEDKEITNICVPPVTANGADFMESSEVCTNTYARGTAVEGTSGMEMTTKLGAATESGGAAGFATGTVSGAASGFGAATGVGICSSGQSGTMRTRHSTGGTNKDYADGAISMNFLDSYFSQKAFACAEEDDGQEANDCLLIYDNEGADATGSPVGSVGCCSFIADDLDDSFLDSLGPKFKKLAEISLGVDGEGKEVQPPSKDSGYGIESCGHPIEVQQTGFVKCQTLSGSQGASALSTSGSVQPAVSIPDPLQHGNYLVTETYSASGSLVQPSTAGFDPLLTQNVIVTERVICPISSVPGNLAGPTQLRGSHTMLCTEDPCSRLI
LANA-H2B inh: blockers of LANA interaction with H2A/H2B – biochemical, FP readout, HTS, primary screen | Protein LANA1 (Human herpesvirus 8 type P (isolate GK18)), Q9QR71 | cell-free LANA-H2A/H2B peptide, fluorescence polarization | inhibition, % (concentration not given with the values) | actives 0.6% (n = 320,000) | AID 2629, 2010; in the data active = inhibition mostly above about 10%, no sharp cut-off; inactive = mostly below about 6.7%
Arrestin-AP2 inh: inhibitors of beta-arrestin/AP2 binding, primary screen, biochemical, GPCR trafficking, flow cytometry; actives 0.31% (n = 340,000); inhibition, % at 10 µM; FITC-arrestin peptide / GST-AP2 beads; AP2 beta2 appendage carries R879A mutation; beta-arrestin 1 C-terminal peptide binding to AP2 beta2-adaptin appendage (human);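 active = inhibition above a set limit, near 3 SD of compounds lacking own fluorescence, cut at about 54% in these data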;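 note: plate controls were DMSO wells for no effect and 5 µM unlabelled arrestin peptide for full effect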
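System: GST-AP2 R879A glutathione beads; medium: PBS, Tween 20 0.05%, BSA 0.1%; reagent: fluorescein-tagged arrestin peptide at 50 nM final; schedule: pre-incubation 12 min, peptide binding 1 h, room temperature; detection: flow cytometry, FL1 (488/535 nm); read-out: inhibition as reduced fluorescein signal on beads, percent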
T cell modulator: modulators of CD8 T cell-vesicle binding, primary screen, mouse 2C CD8+ T cells, flow cytometry. 2C CD8+ T cell-vesicle binding; hits give low values. response (vesicle binding), % at 7 µM. actives 0.068% (n = 330,000). AID 2052, 2009;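 active = response, share of CD8 T cells binding vesicles, and their 90th percentile fluorescence all below set limits, cut at about 80% in these data, passing the limit was not always enough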;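 note: values below 100% mean blocked vesicle binding to the CD8+ T cells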
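Assay system: 2C TCR transgenic mouse naive CD8+ T cells, MACS-purified | Read-out: CD8+ gate FL2 mean fluorescence as % of same-row positive control | Signal: High-throughput flow cytometry with anti-B7-1 and anti-CD8 staining | Timing: Binding step 1.5 h, 37 °C, antibody labelling 20 min, ice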
Arr-AP2 CP1: inhibitors of arrestin peptide binding to AP2, confirmation, biochemical, cherry pick 1, flow cytometry beads; GST-AP2 beads, FITC arrestin peptide binding; GST-fused beta2-adaptin appendage, R879A mutant; actives 2% (n = 1,300); shares compounds with Arrestin-AP2 inh; AID 504908, 2011; inhibition, % at 10 µM;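 active = inhibition above a set limit, roughly 3 SD of non-fluorescent compound noise, cut at about 38% in these data; inactive = inhibition at or below that limit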;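 note: loss of bead fluorescence from 50 nM FITC arrestin peptide bound to appendage; 0% = negative control wells and 100% = excess unlabelled arrestin peptide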
GST GSH counter: GST-fluorescein capture on glutathione beads, confirmation, artefact control for arrestin-AP2 inhibitor project, biochemical, cherry pick 1, flow cytometry; shares compounds with Arrestin-AP2 inh; GST-fluorescein binding to GSH beads, fluorescence, counter-screen; inhibition, % at 10 µM; actives 2% (n = 1,300); AID 588338, 2011;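 active = inhibition above 50%, about 3 SD of the inhibition seen with non-fluorescent compounds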;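 note: fluorescein maleimide labelled GST captured on 4 micron glutathione beads; higher means more loss of bead fluorescence from quenching or blocked binding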
Starred values were filed as active, the others as inactive; i = inactive; x = no result given. Most compounds without a hit are left out; they make up all but 1.5% or so of the library.

SMILES	HDAC3 inh	Pemphigus Ab inh	LANA-H2B inh	Arrestin-AP2 inh	T cell modulator	Arr-AP2 CP1	GST GSH counter
NC(=S)N/N=C/c1cc([N+](=O)[O-])ccc1Cl	4	103	1	1	392	x	x
CC(OC(=O)c1ccc2ncsc2c1)C(=O)N(C)C1CCCCC1 (stereo not drawn)	-1	105	-10	60*	320	16	-8
O=C(CNC(=O)c1ccc(Br)cc1)Nc1ccc2c(c1)CCC2	10	106	0	54*	139	12	3
Cc1cc(OCC(O)CN2C(C)CCCC2C)ccc1C(C)C (stereo not drawn)	-1	97	2	54*	263	1	-3
Cc1cn([C@H]2C[C@H](O)[C@@H](CNCc3cc(Br)ccc3OCc3ccccc3)O2)c(=O)[nH]c1=O	x	108	x	x	x	x	x
CCOC(=O)c1cc2c(nc1NC(=S)Nc1ccccc1)CC(C)(C)OC2	-3	84	-4	-4	310	x	x
CCC(C)(C)NC(=O)C(c1ccncc1)N(Cc1cccs1)C(=O)Cn1nnc2ccccc21 (stereo not drawn)	-1	99	2	6	343	x	x
Cc1ccc(C(=O)OCC(=O)NC2CCCC(C)C2C)cc1S(=O)(=O)N1CCCCC1 (stereo not drawn)	8	90	0	-2	218	x	x
CCc1c(C)sc(NC(=O)c2cc(-c3ccc(OC)c(OC)c3)on2)c1C#N	-5	81	3	7	305	x	x
CCCCNS(=O)(=O)c1ccc(NC(=O)Cc2ccccc2[N+](=O)[O-])cc1	1	100	-10	56*	869	1	1
Cc1ccc2c(CN(C)Cc3cccc(F)c3)cc(=O)oc2c1C	5	104	-9	6	208	x	x
Cc1cc(C)n2nc(SCC(=O)Nc3ccc(F)cc3[N+](=O)[O-])nc2n1	-8	x	-1	-3	168	x	x
CNc1cccc2c1C(=O)c1ccccc1C2=O	2	88	-4	67*	691	3	3
Cc1cccc(N/N=C(\C(N)=O)C2=NC(C)(C)Cc3ccccc32)c1	12	102	-4	55*	192	19	0
CCc1ccc(OCCCC(=O)Nc2ccc(S(=O)(=O)Nc3cc(C)nc(C)n3)cc2)cc1	-2	103	5	-12	226	x	x
COc1ccccc1/C=C/C(=O)OCC(=O)N1CCN(S(=O)(=O)c2ccc(C)cc2C)CC1	x	100	x	-4	x	x	x
Cc1csc(=Nc2cccnc2)n1CC1CCCCC1	3	101	-2	70*	249	-2	-8
O=C(Nc1cccc(C(=O)N2CCOCC2)c1)C1CC1	x	110	x	32	x	x	x
COc1ccc(CC(=O)NCc2n[nH]c(=S)n2-c2cccc(C)c2)cc1	3	100	-1	-12	171	x	x
O=C(Cc1ccc(F)cc1)N1CCC2(CC1)NCCc1[nH]cnc12	-2	108	1	56*	410	3	-4
CCOc1ccc(S(=O)(=O)Nc2ccn(C)n2)cc1	x	99	x	77*	802	-16	1
COC(=O)c1c(NC(=O)CN2C(=O)NC3(CCc4ccccc4C3)C2=O)sc2c1CCCCC2 (stereo not drawn)	3	83	-3	106*	244	7	2
Cc1ccc(C(=O)NC(NCc2ccco2)C(Cl)(Cl)Cl)cc1 (stereo not drawn)	1	101	-5	55*	316	3	-2
CCc1ccccc1NC(=O)Nc1cccn(Cc2ccc(F)cc2)c1=O	-5	101	-1	58*	646	-5	-12
O=C(CNC(=O)c1ccccc1Br)NCC(c1ccco1)N1CCCCC1 (stereo not drawn)	x	98	x	66*	x	3	-10
SMILES	HDAC3 inh	Pemphigus Ab inh	LANA-H2B inh	Arrestin-AP2 inh	T cell modulator	Arr-AP2 CP1	GST GSH counter
Clc1nnc2c3ccccc3ccn12	x	99	x	-1	x	x	x
O=C(NNC(=O)C(c1ccccc1)c1ccccc1)c1ccccc1O	x	102	x	x	x	x	x
CCOC(=O)c1sc2ncn(CC(=O)Nc3cc(C)on3)c(=O)c2c1C	x	103	x	63*	415	12	-2
CCOc1cc(/C=C2\SC(N)=NC2=O)ccc1O	3	110	-1	61*	179	-6	-1
COc1cc(/C=C/C(=O)OCC(=O)NCc2ccc3c(c2)OCO3)cc(OC)c1OC	-16	x	2	-2	346	x	x
CCN(C(=O)Cn1cc(C(=O)C(=O)N2CCOCC2)c2ccccc21)c1ccccc1	x	97	4	66*	329	-8	1
CCc1noc(C)c1C(=O)N1CCN(S(=O)(=O)c2ccc(Cl)s2)CC1	-8	98	-6	-4	229	x	x
S=C(NCc1ccco1)Nc1cccc(Cl)c1	3	x	1	59*	554	18	-5
COCCCn1c(=O)/c(=C\c2ccccc2OC(F)F)s/c1=C(/C#N)C(N)=O	0	93	-13	-3	303	x	x
O=C(/C=C/c1ccc(F)cc1)Nc1cc(S(=O)(=O)N2CCOCC2)ccc1N1CCCC1	1	84	-1	-1	218	x	x
Cc1ccc(Sc2ncccc2C(=O)N(C)Cc2cccs2)c(C)c1	-1	103	0	1	162	x	x
O=C(CC1OC(=O)c2ccccc21)Nc1cc(Cl)ccc1N1CCOCC1 (stereo not drawn)	-4	93	-2	14	292	x	x
CCc1cc2cccc(C)c2nc1SCC(=O)c1ccc(NC(C)=O)cc1	0	110	-4	4	240	x	x
COc1ccc(NC(=O)COC(=O)c2ccc(-n3cnnn3)cc2)c([N+](=O)[O-])c1	2	107	-1	0	271	x	x
Cc1ccc(C(=O)COC(=O)CCN2C(=O)C3C4C=CC(C5CC45)C3C2=O)cc1 (stereo not drawn)	-3	x	-2	57*	954	2	-1
O=C(Oc1ccc2ccc(=O)oc2c1)N1CCOCC1	2	105	0	55*	338	1	-9
